ChEMBL document CHEMBL3877325, “Novel salicylanilides from 4,5-dihalogenated salicylic acids: Synthesis, antimicrobial activity and cytotoxicity” (Bioorg Med Chem, 2017)
Values after ≈ are worked out from the molar mass of the structure shown.

Legend:
[1] = test system: Mycobacterium tuberculosis; assay: Antimycobacterial activity against Mycobacterium tuberculosis H37Rv My 331/88 after 14 days by micromethod; type: functional; settings: H37Rv My 331/88, 336 h
Procedure, shortened: (§1)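 MIC micromethod in Šula's semisynthetic medium at 37 °C, read after 14 and 21 days. Compounds added as DMSO solutions at 500 down to 0.5 µM (twofold-type series: 500, 250, 125, 62.5, 32, 16, 8, 4, 2, 1, 0.5 µM). Isoniazid standard given in sterile water.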

[2] = test system: Mycobacterium tuberculosis; assay: Antimycobacterial activity against Mycobacterium tuberculosis H37Rv My 331/88 after 21 days by micromethod; type: functional; settings: H37Rv My 331/88, 504 h; procedure, shortened: as §1
Mycobacterium kansasii [3] = assay: Antimycobacterial activity against Mycobacterium kansasii isolate 235/80 after 21 days by micromethod; type: functional; settings: isolate 235/80, 504 h
Procedure, shortened: (§2)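 MIC in Šula's semisynthetic medium at 37 °C, read after 7, 14 and 21 days. Inoculum is strain dilution 10^-4; 235/80 is a collection strain and 6509/96 a clinical isolate. Compounds are added as DMSO solutions at 500, 250, 125, 62.5, 32, 16, 8, 4, 2, 1 and 0.5 µM. INH (in sterile water) and PAS are the reference drugs.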

Mycobacterium kansasii [4] = assay: Antimycobacterial activity against Mycobacterium kansasii isolate 235/80 after 14 days by micromethod; type: functional; settings: isolate 235/80, 336 h; procedure, shortened: as §2
Mycobacterium kansasii [5] = assay: Antimycobacterial activity against Mycobacterium kansasii isolate 6509/96 after 14 days by micromethod; type: functional; settings: isolate 6509/96, 336 h; procedure, shortened: as §2
Mycobacterium kansasii [6] = assay: Antimycobacterial activity against Mycobacterium kansasii isolate 6509/96 after 21 days by micromethod; type: functional; settings: isolate 6509/96, 504 h; procedure, shortened: as §2
Mycobacterium kansasii [7] = assay: Antimycobacterial activity against Mycobacterium kansasii isolate 235/80 after 7 days by micromethod; type: functional; settings: isolate 235/80, 168 h; procedure, shortened: as §2
Mycobacterium avium [8] = assay: Antimycobacterial activity against Mycobacterium avium My 330/80 after 14 days by micromethod; type: functional; settings: My 330/80, 336 h
Procedure, shortened: (§3)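 M. avium My 330/80 (collection strain) inoculated at 10^-5 dilution into Šula's semisynthetic medium. Compounds added from DMSO solutions at 500, 250, 125, 62.5, 32, 16, 8, 4, 2, 1 and 0.5 µM. MIC determined by micromethod at 37 °C, read after 14 and 21 days.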

Mycobacterium kansasii [9] = assay: Antimycobacterial activity against Mycobacterium kansasii isolate 6509/96 after 7 days by micromethod; type: functional; settings: isolate 6509/96, 168 h; procedure, shortened: as §2
[10] = Cytotoxicity against human HepG2 cells assessed as reduction in cell viability after 24 hrs by MTS assay; type: toxicity, cell-based
Procedure, shortened: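 HepG2 cells (passages 33-37) are grown in MEM with 10% FBS, L-glutamine and non-essential amino acids. They are seeded at 1 × 10^4 cells/well and treated next day with 0.1-100 µM in triplicate for 24 h at 37 °C, 5% CO2. MTS reagent is added for 2 h and A490 read.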

Mycobacterium avium [11] = assay: Antimycobacterial activity against Mycobacterium avium My 330/80 after 21 days by micromethod; type: functional; settings: My 330/80, 504 h; procedure, shortened: as §3
[12] = Selectivity index, ratio of IC50 for human HepG2 cells to MIC for Mycobacterium tuberculosis H37Rv after 21 days; type: toxicity, cell-based; settings: HepG2 cells versus Mycobacterium tuberculosis H37Rv, read-out: Selectivity Index
Procedure, shortened: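 HepG2 cells (passages 33-37) seeded at 1 × 10^4 per well and treated next day with 0.1–100 µM in triplicate. After 24 h at 37 °C, 5% CO2, MTS reagent added for 2 h and absorbance read at 490 nm. IC50 taken from viability relative to untreated control, then divided by the 21-day H37Rv MIC.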

Row | Structure (SMILES) | MIC [1] | MIC [2] | MIC (Mycobacterium kansasii [3]) | MIC (Mycobacterium kansasii [4]) | MIC (Mycobacterium kansasii [5]) | MIC (Mycobacterium kansasii [6]) | MIC (Mycobacterium kansasii [7]) | MIC (Mycobacterium avium [8]) | MIC (Mycobacterium kansasii [9]) | IC50 at 24 h [10] | MIC (Mycobacterium avium [11]) | selectivity ratio at 504 h [12]
1 | O=C(Nc1cc(C(F)(F)F)cc(C(F)(F)F)c1)c1ccc(Br)cc1O | 2 µM (≈ 0.856 µg/mL) | 4 µM (≈ 1.71 µg/mL) | 16 µM (≈ 6.85 µg/mL) | 8 µM (≈ 3.43 µg/mL) | 16 µM (≈ 6.85 µg/mL) | 16 µM (≈ 6.85 µg/mL) | 8 µM (≈ 3.43 µg/mL) | 32 µM (≈ 13.7 µg/mL) | 8 µM (≈ 3.43 µg/mL) | 8.08 µM | 32 µM (≈ 13.7 µg/mL) | 2.02
2 | O=C(Nc1ccc(Br)cc1)c1cc(Cl)c(Br)cc1O | 2 µM (≈ 0.811 µg/mL) | 2 µM (≈ 0.811 µg/mL) | 8 µM (≈ 3.24 µg/mL) | 8 µM (≈ 3.24 µg/mL) | 8 µM (≈ 3.24 µg/mL) | 8 µM (≈ 3.24 µg/mL) | 4 µM (≈ 1.62 µg/mL) | 32 µM (≈ 13 µg/mL) | 4 µM (≈ 1.62 µg/mL) | 9.78 µM | 32 µM (≈ 13 µg/mL) | 4.89
3 | O=C(Nc1cc(C(F)(F)F)cc(C(F)(F)F)c1)c1cc(Cl)c(Br)cc1O | 2 µM (≈ 0.925 µg/mL) | 2 µM (≈ 0.925 µg/mL) | 8 µM (≈ 3.7 µg/mL) | 8 µM (≈ 3.7 µg/mL) | 8 µM (≈ 3.7 µg/mL) | 8 µM (≈ 3.7 µg/mL) | 8 µM (≈ 3.7 µg/mL) | 32 µM (≈ 14.8 µg/mL) | 8 µM (≈ 3.7 µg/mL) | 4.8 µM | 32 µM (≈ 14.8 µg/mL) | 2.4
4 | O=C(Nc1ccc(Cl)c(Cl)c1)c1ccc(Br)cc1O | 1 µM (≈ 0.361 µg/mL) | 2 µM (≈ 0.722 µg/mL) | 4 µM (≈ 1.44 µg/mL) | 4 µM (≈ 1.44 µg/mL) | 4 µM (≈ 1.44 µg/mL) | 8 µM (≈ 2.89 µg/mL) | 4 µM (≈ 1.44 µg/mL) | 16 µM (≈ 5.78 µg/mL) | 4 µM (≈ 1.44 µg/mL) | 17.7 µM | 16 µM (≈ 5.78 µg/mL) | 8.84
5 | O=C(Nc1ccc(C(F)(F)F)cc1)c1cc(Br)c(Br)cc1O | 2 µM (≈ 0.878 µg/mL) | 2 µM (≈ 0.878 µg/mL) | 4 µM (≈ 1.76 µg/mL) | 4 µM (≈ 1.76 µg/mL) | 4 µM (≈ 1.76 µg/mL) | 4 µM (≈ 1.76 µg/mL) | 4 µM (≈ 1.76 µg/mL) | 32 µM (≈ 14 µg/mL) | 4 µM (≈ 1.76 µg/mL) | 6.25 µM | 62.5 µM (≈ 27.4 µg/mL) | 3.13
6 | O=C(Nc1ccc(Cl)c(Cl)c1)c1cc(Cl)c(Br)cc1O | 2 µM (≈ 0.791 µg/mL) | 4 µM (≈ 1.58 µg/mL) | 8 µM (≈ 3.16 µg/mL) | 8 µM (≈ 3.16 µg/mL) | 8 µM (≈ 3.16 µg/mL) | 8 µM (≈ 3.16 µg/mL) | 8 µM (≈ 3.16 µg/mL) | 125 µM (≈ 49.4 µg/mL) | 8 µM (≈ 3.16 µg/mL) | 11.1 µM | 125 µM (≈ 49.4 µg/mL) | 2.76
7 | O=C(Nc1ccc(Br)cc1)c1cc(Br)c(Br)cc1O | 4 µM (≈ 1.8 µg/mL) | 4 µM (≈ 1.8 µg/mL) | 8 µM (≈ 3.6 µg/mL) | 8 µM (≈ 3.6 µg/mL) | 8 µM (≈ 3.6 µg/mL) | 8 µM (≈ 3.6 µg/mL) | 4 µM (≈ 1.8 µg/mL) | 32 µM (≈ 14.4 µg/mL) | 8 µM (≈ 3.6 µg/mL) | 17.9 µM | 32 µM (≈ 14.4 µg/mL) | 4.47
8 | O=C(Nc1ccc(C(F)(F)F)cc1)c1cc(Cl)c(Br)cc1O | 1 µM (≈ 0.395 µg/mL) | 2 µM (≈ 0.789 µg/mL) | 4 µM (≈ 1.58 µg/mL) | 4 µM (≈ 1.58 µg/mL) | 4 µM (≈ 1.58 µg/mL) | 4 µM (≈ 1.58 µg/mL) | 4 µM (≈ 1.58 µg/mL) | 32 µM (≈ 12.6 µg/mL) | 4 µM (≈ 1.58 µg/mL) | 6.52 µM | 32 µM (≈ 12.6 µg/mL) | 3.26
9 | O=C(Nc1ccc(Cl)c(Cl)c1)c1cc(Br)c(Br)cc1O | 2 µM (≈ 0.88 µg/mL) | 4 µM (≈ 1.76 µg/mL) | 8 µM (≈ 3.52 µg/mL) | 8 µM (≈ 3.52 µg/mL) | 8 µM (≈ 3.52 µg/mL) | 8 µM (≈ 3.52 µg/mL) | 8 µM (≈ 3.52 µg/mL) | 62.5 µM (≈ 27.5 µg/mL) | 8 µM (≈ 3.52 µg/mL) | 7.96 µM | 62.5 µM (≈ 27.5 µg/mL) | 1.99
10 | O=C(Nc1cc(C(F)(F)F)cc(C(F)(F)F)c1)c1cc(Br)c(Br)cc1O | 2 µM (≈ 1.01 µg/mL) | 2 µM (≈ 1.01 µg/mL) | 8 µM (≈ 4.06 µg/mL) | 8 µM (≈ 4.06 µg/mL) | 8 µM (≈ 4.06 µg/mL) | 8 µM (≈ 4.06 µg/mL) | 4 µM (≈ 2.03 µg/mL) | 16 µM (≈ 8.11 µg/mL) | 8 µM (≈ 4.06 µg/mL) | 3 µM | 32 µM (≈ 16.2 µg/mL) | 1.5
11 | Nc1ccc(C(=O)O)c(O)c1 [AMINOSALICYLIC ACID] | 62.5 µM (≈ 9.57 µg/mL) | 62.5 µM (≈ 9.57 µg/mL) | > 1000 µM | 1000 µM (≈ 153 µg/mL) | 125 µM (≈ 19.1 µg/mL) | 500 µM (≈ 76.6 µg/mL) | 125 µM (≈ 19.1 µg/mL) | 32 µM (≈ 4.9 µg/mL) | 32 µM (≈ 4.9 µg/mL) | – | 125 µM (≈ 19.1 µg/mL) | –
12 | NNC(=O)c1ccncc1 [ISONIAZID] | 0.5 µM (≈ 0.0686 µg/mL) | 1 µM (≈ 0.137 µg/mL) | > 250 µM | > 250 µM | 8 µM (≈ 1.1 µg/mL) | 8 µM (≈ 1.1 µg/mL) | > 250 µM | > 250 µM | 4 µM (≈ 0.549 µg/mL) | – | > 250 µM | –
